Experimental data published in ChEMBL document CHEMBL4414561, “Cholinesterase Inhibitory Arisugacins L-Q from a Penicillium sp. Isolate Obtained through a Citizen Science Initiative and Their Activities in a Phenotype-Based Zebrafish Assay” (J Nat Prod, 2019).
Active and inactive are the calls of the source. The rule behind the calls is not given here.

How the values were obtained:
[1] = biological target: Acetylcholinesterase (Electrophorus electricus) (UniProt O42275); assay: Inhibition of electric eel AChE at 50 uM incubated for 15 mins by Ellman's method relative to control
How it was run: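 Colorimetric kit assay with Electrophorus electricus AChE. Compound is incubated with enzyme for 15 min. Assay buffer containing AChE substrate and DTNB is then added, and absorbance is read at 0 and 15 min. Single-point screen at 50 μM; IC50 also determined.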

[2] = organism: Danio rerio; assay: Induction of paralysis in AB/TU zebra fish at 1 uM treated at 7 hpf and measured after 72 hrs; format: functional, organism-based
How it was run: (§1)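 Embryos exposed from 7 h postfertilization and scored for paralysis at 72 hpf. Value is the lowest concentration giving paralysis; […]. Pure compounds come from 10 mM DMSO stocks, with further dilutions made in DMSO.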

[3] = biological target: Cholinesterase (Equus caballus) (UniProt P81908); assay: Inhibition of equine serum BChE at 50 uM using S-butyrylthiocholine iodide as substrate incubated for 15 mins by Ellman's method relative to control
How it was run: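 Same colorimetric kit with equine serum butyrylcholinesterase and S-butyrylthiocholine iodide substrate plus DTNB. Compound is preincubated with enzyme for 15 min. Absorbance is read at 0 and 15 min after substrate addition. Sample tested at 50 μM.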

[4] = organism: Danio rerio; assay: Induction of paralysis in AB/TU zebra fish at 5 uM treated at 7 hpf and measured after 72 hrs; format: functional, organism-based; how it was run: as §1
[5] = biological target: Acetylcholinesterase (Electrophorus electricus, UniProt O42275); assay: Inhibition of electric eel AChE incubated for 15 mins by Ellman's method
How it was run: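 Colorimetric kit assay with Electrophorus electricus AChE. Compound is incubated with enzyme for 15 min. Assay buffer containing AChE substrate and DTNB is then added, and absorbance is read at 0 and 15 min.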

[6] = organism: Danio rerio; assay: Induction of paralysis in AB/TU zebra fish at 100 uM treated at 7 hpf and measured after 72 hrs; format: functional, organism-based; how it was run: as §1
[7] = organism: Danio rerio; assay: Induction of paralysis in AB/TU zebra fish at 50 uM treated at 7 hpf and measured after 72 hrs; format: functional, organism-based; how it was run: as §1
[8] = organism: Danio rerio; assay: Induction of paralysis in AB/TU zebra fish at 10 uM treated at 7 hpf and measured after 72 hrs; format: functional, organism-based; how it was run: as §1

Acetylcholinesterase (Electrophorus electricus), sequence (O42275 24-633 limits assumed): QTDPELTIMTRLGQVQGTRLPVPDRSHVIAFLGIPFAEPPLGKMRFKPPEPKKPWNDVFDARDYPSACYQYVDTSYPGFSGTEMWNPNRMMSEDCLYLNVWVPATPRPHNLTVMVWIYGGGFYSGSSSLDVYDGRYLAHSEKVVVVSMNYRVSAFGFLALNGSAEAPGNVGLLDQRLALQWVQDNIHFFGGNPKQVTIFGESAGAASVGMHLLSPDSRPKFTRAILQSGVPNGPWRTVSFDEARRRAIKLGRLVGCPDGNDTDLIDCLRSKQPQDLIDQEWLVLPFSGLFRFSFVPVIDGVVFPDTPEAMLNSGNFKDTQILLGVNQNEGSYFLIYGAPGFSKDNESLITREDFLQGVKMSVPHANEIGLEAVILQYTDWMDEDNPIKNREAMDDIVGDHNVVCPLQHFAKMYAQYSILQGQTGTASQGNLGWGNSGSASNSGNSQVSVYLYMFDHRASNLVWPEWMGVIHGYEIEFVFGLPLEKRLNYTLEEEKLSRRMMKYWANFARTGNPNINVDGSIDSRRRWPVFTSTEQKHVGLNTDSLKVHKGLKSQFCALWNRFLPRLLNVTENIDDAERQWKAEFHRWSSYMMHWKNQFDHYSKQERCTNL
Acetylcholinesterase, sequence (O42275 whole entry): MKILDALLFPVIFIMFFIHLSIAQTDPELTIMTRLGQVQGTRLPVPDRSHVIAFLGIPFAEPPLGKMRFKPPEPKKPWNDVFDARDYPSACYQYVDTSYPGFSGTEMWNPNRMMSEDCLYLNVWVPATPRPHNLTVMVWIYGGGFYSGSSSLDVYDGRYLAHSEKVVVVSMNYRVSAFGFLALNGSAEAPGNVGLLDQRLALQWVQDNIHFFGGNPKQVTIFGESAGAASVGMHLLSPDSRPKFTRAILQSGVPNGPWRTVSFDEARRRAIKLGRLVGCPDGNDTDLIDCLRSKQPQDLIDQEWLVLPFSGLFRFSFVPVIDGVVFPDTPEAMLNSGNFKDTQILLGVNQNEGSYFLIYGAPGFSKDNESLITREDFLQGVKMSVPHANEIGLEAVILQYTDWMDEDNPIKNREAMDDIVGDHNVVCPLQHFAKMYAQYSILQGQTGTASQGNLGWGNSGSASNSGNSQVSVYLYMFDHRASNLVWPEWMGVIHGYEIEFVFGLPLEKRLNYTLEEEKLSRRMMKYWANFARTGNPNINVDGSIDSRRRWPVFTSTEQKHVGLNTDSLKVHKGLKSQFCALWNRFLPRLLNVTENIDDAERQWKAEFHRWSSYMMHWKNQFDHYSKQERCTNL
Cholinesterase (Equus caballus), sequence (P81908 whole entry): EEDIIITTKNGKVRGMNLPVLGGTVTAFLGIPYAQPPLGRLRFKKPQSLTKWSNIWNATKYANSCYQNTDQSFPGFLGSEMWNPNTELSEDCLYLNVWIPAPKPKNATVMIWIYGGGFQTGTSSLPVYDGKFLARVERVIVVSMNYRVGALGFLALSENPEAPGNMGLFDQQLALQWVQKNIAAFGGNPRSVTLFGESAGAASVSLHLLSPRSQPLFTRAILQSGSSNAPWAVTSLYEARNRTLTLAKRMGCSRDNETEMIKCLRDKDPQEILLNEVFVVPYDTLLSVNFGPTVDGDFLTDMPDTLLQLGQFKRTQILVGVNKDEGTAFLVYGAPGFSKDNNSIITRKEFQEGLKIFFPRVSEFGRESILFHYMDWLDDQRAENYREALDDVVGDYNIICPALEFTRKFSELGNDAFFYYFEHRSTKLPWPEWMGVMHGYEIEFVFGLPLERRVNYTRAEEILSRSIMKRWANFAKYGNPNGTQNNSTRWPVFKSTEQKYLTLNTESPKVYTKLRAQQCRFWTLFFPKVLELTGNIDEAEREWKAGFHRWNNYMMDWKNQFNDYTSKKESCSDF

`COP(=S)(OC)SCn1nnc2ccccc2c1=O` was tested, and the inhibition [1] was 12.2%, the Activity [2] was “Active” and the inhibition [3] was 3.3%.
`COc1ccc(-c2cc3c(c(=O)o2)C[C@@H]2[C@@]4(C)CCC(=O)C(C)(C)[C@@H]4CC[C@@]2(C)O3)cc1` was tested, and the inhibition [1] was 26.9%, the inhibition [3] was 11.6% and the Activity [4] was “Active”. The IC50 [5] was > 100 µM.
In the case of `COc1ccc(-c2cc3c(c(=O)o2)C[C@H]2[C@@](C)(CC[C@@]4(O)C(C)(C)[C@@H](O)CC[C@]24C)O3)cc1`, the inhibition [1] is reported as 75.4%, the inhibition [3] is reported as 7% and the Activity [6] is reported as “inactive”.
In the case of `COc1ccc(-c2cc3c(c(=O)o2)C[C@H]2[C@@]4(C)C=CC(=O)C(C)(C)[C@@H]4CC[C@@]2(C)O3)cc1`, the inhibition [1] is reported as 40.3%, the inhibition [3] is reported as 0% and the Activity [4] is reported as “Active”. The IC50 [5] was 66 µM.
With `CNC(=O)Oc1ccc2c(c1)[C@]1(C)CCN(C)[C@@H]1N2C` the inhibition [1] was 99.8%, the inhibition [3] was 93.2% and the Activity [6] was “Active”.
`COc1ccc(-c2cc3c(c(=O)o2)C[C@]2(O)[C@@]4(C)C(=O)C[C@@H](O)C(C)(C)[C@]4(O)CC[C@@]2(C)O3)cc1` was tested, and the inhibition [1] was 98%, the Activity [2] was “Active” and the inhibition [3] was 0%. It also gave an IC50 [5] of 0.191 µM.
`COc1ccc(-c2cc(O)c(C/C=C(\C)CC/C=C(\C)CCC=C(C)C)c(=O)o2)cc1` was tested, and the inhibition [1] was 4.3%, the inhibition [3] was 0% and the Activity [7] was “Active”. The IC50 [5] was > 100 µM.
With `CC(C)NP(=O)(NC(C)C)OP(=O)(NC(C)C)NC(C)C` [TETRAISOPROPYL PYROPHOSPHORAMIDE] the inhibition [1] was 1.3%, the inhibition [3] was 15.1% and the Activity [6] was “inactive”. The IC50 [5] was > 100 µM.
For `COc1ccc(-c2cc3c(c(=O)o2)C[C@]2(O)[C@@]4(C)CC[C@@H](O)C(C)(C)[C@]4(O)CC[C@@]2(C)O3)cc1`, the inhibition [1] was 83.4%, the inhibition [3] was 0% and the Activity [6] was “inactive”.
For `COc1ccc(-c2cc3c(c(=O)o2)C[C@]2(O)[C@@]4(C)[C@H](O)CC(=O)C(C)(C)[C@@]4(O)CC[C@@]2(C)O3)cc1`, the inhibition [1] was 83.6%, the inhibition [3] was 0% and the Activity [6] was “inactive”. For the same compound, the IC50 [5] was 4.6 µM.
With `COc1ccc(-c2cc(O)c(C/C=C(\C)CC/C=C(\C)CCC(O)C(C)(C)O)c(=O)o2)cc1` (stereo unspecified) the inhibition [1] was 34.1%, the Activity [8] was “Active” and the inhibition [3] was 4.7%. The IC50 [5] was > 100 µM.
With `COc1ccc(-c2cc3c(c(=O)o2)C[C@]2(O)[C@@]4(C)CC[C@H](O)C(C)(C)[C@]4(O)CC[C@@]2(C)O3)cc1` the inhibition [1] was 89.4%, the inhibition [3] was 4.7% and the Activity [7] was “Active”. For the same compound, the IC50 [5] was 3.9 µM.
For `COc1ccc(-c2cc3c(c(=O)o2)C[C@]2(O)[C@@]4(C)CC[C@@H](OC(C)=O)C(C)(C)[C@]4(O)CC[C@@]2(C)O3)cc1`, the inhibition [1] was 60.1%, the Activity [8] was “Active” and the inhibition [3] was 4.7%.
In the case of `COc1ccc(-c2cc3c(c(=O)o2)C[C@]2(O)[C@@]4(C)CCC(=O)C(C)(C)[C@]4(O)CC[C@@]2(C)O3)cc1`, the inhibition [1] is reported as 96.6%, the inhibition [3] is reported as 9.3% and the Activity [6] is reported as “inactive”.
For `COc1ccc(-c2cc3c(c(=O)o2)C[C@]2(O)[C@@]4(C)[C@H](O)C[C@@H](O)C(C)(C)[C@]4(O)CC[C@@]2(C)O3)cc1`, the inhibition [1] was 29.2%, the inhibition [3] was 0% and the Activity [6] was “inactive”. The IC50 [5] was > 100 µM.
`COc1ccc(-c2cc3c(c(=O)o2)C[C@H]2[C@@](C)(CC[C@@]4(O)C(C)(C)C(=O)CC[C@]24C)O3)cc1` was tested, and the inhibition [1] was 95.1%, the inhibition [3] was 32.6% and the Activity [4] was “Active”. It also gave an IC50 [5] of 1.4 µM.
For `COc1ccc(-c2cc3c(c(=O)o2)C[C@@H]2[C@@]4(C)CC[C@H](O)C(C)(C)[C@@H]4CC[C@@]2(C)O3)cc1`, the inhibition [1] was 3%, the inhibition [3] was 4.7% and the Activity [6] was “inactive”.
